{"source": "ChEMBL document CHEMBL2010769", "about": "“Synthesis and antiviral activity of 6-deoxycyclopropavir, a new prodrug of cyclopropavir” (Bioorg Med Chem, 2012)", "key": {"Murid betaherpesvirus 1 [1]": {"tested_on": "Murid betaherpesvirus 1", "assay": "Antiviral activity against MCMV infected in BALB/c mouse assessed as decrease in virus-induced mortality at 5.6 mg/kg, po qd for 5 days administered 24 hrs after viral infection (reference value: 67%)", "assay_type": "functional", "parameters": "scale not given: the % may be the effect or the level left", "summary_of_the_method": "(§1)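 Female BALB/c mice (3 weeks, 15/group) were inoculated ip with MCMV Smith at about LD90. Oral dosing of 0.2 mL in 0.4% CMC ran once daily for 5 days, starting 24 or 48 h post-inoculation. Mice were observed daily for 21 days. Mortality was compared with CMC placebo by Fisher's exact test.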"}, "Human betaherpesvirus 5 [2]": {"tested_on": "Human betaherpesvirus 5", "assay": "Antiviral activity against HCMV Toledo infected in human thymus/liver tissue xenografted in SCID mouse assessed as decrease in viral infection at 6.25 mg/kg, po qd for 21 days by RT-PCR analysis (reference value: 92%)", "assay_type": "functional, strain Toledo", "parameters": "scale not given: the % may be the effect or the level left"}, "Mus musculus [3]": {"tested_on": "Mus musculus", "assay": "Toxicity in BALB/c mouse assessed as body weight loss at 16.7 mg/kg, po qd for 5 days relative to control", "assay_type": "organism-based", "parameters": "dose 16.7 mg/kg, route oral", "conditions": "in vivo, 120 h", "summary_of_the_method": "(§2)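 Uninfected female BALB/c mice, 3 weeks old, in groups of 5. Compound suspended in 0.4% carboxymethylcellulose and given orally in 0.2 mL once daily for 5 days at 50, 16.7 or 5.6 mg/kg. Mean group body weight tracked over days 1–5 plus day 6 recovery. Clinical signs (ruffled coat, behaviour) were observed. Comparison was with vehicle-treated or untreated mice.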"}, "Human betaherpesvirus 5 [4]": {"tested_on": "Human betaherpesvirus 5", "assay": "Antiviral activity against HCMV Toledo infected in human thymus/liver tissue xenografted in SCID mouse assessed as mean log10 genome equivalents/animal at 6.25 mg/kg, po qd for 21 days by RT-PCR analysis (reference value: 3.82 +/- 1.24)", "assay_type": "functional, strain Toledo"}, "Human betaherpesvirus 5 [5]": {"tested_on": "Human betaherpesvirus 5", "assay": "Antiviral activity against HCMV Toledo infected in human thymus/liver tissue xenografted in SCID mouse assessed as mean log10 genome equivalents/animal at 12.5 mg/kg, po qd for 14 days by RT-PCR analysis (reference value: 3.50 +/- 0.878)", "assay_type": "functional, strain Toledo"}, "Human betaherpesvirus 5 [6]": {"tested_on": "Human betaherpesvirus 5", "assay": "Antiviral activity against HCMV Toledo infected in human thymus/liver tissue xenografted in SCID mouse assessed as decrease in viral infection at 12.5 mg/kg, po qd for 28 days by RT-PCR analysis (reference value: 92%)", "assay_type": "functional, strain Toledo", "parameters": "scale not given: the % may be the effect or the level left"}, "Murid betaherpesvirus 1 [7]": {"tested_on": "Murid betaherpesvirus 1", "assay": "Antiviral activity against MCMV infected in BALB/c mouse assessed as decrease in virus-induced mortality at 50 mg/kg, po qd for 5 days administered 24 hrs after viral infection (reference value: 67%)", "assay_type": "functional", "parameters": "scale not given: the % may be the effect or the level left", "summary_of_the_method": "as §1"}, "[8]": {"assay": "Prodrug activation assessed as cyclopropavir formation in presence of cow milk xanthine oxidase", "conditions": "cattle", "summary_of_the_method": "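Cow-milk xanthine oxidase, 0.4 units, acting on 0.07 mM substrate in 0.05 M Na2HPO4, pH 7.5, at room temperature. Conversion followed continuously at 304 nm. UV spectra were taken before enzyme addition (T = 0) and at 720 min and matched against authentic parent and product.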"}, "[9]": {"assay": "Cytotoxicity against human Akata cells", "assay_type": "cell-based"}, "Human betaherpesvirus 5 [10]": {"tested_on": "Human betaherpesvirus 5", "assay": "Antiviral activity against HCMV Toledo infected in human thymus/liver tissue xenografted in SCID mouse assessed as decrease in viral infection at 12.5 mg/kg, po qd for 28 days measured on day 35 by RT-PCR analysis (reference value: 67%)", "assay_type": "functional, strain Toledo", "parameters": "scale not given: the % may be the effect or the level left"}, "Human betaherpesvirus 5 [11]": {"tested_on": "Human betaherpesvirus 5", "assay": "Antiviral activity against HCMV AD169 infected in HFF assessed as reduction in virus induced cytopathic effect", "assay_type": "functional, organism-based", "conditions": "Human betaherpesvirus 5, AD169", "summary_of_the_method": "(§3)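 HCMV work used human foreskin fibroblasts as primary cultures, propagated in MEM with 10% FBS and L-glutamine, with or without antibiotics.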"}, "Human betaherpesvirus 5 [12]": {"tested_on": "Human betaherpesvirus 5", "assay": "Antiviral activity against HCMV Towne infected in HFF by plaque reduction assay", "assay_type": "functional, organism-based", "conditions": "Human betaherpesvirus 5, Towne", "summary_of_the_method": "as §3"}, "[13]": {"assay": "Cytotoxicity against HFF", "assay_type": "cell-based", "conditions": "human, HFF cells"}, "Mus musculus [14]": {"tested_on": "Mus musculus", "assay": "Toxicity in BALB/c mouse assessed as ruffled coat appearance at 50 mg/kg, po qd for 5 days relative to control", "assay_type": "organism-based", "parameters": "dose 50 mg/kg, route oral", "conditions": "in vivo, 120 h", "summary_of_the_method": "as §2"}, "Human betaherpesvirus 5 [15]": {"tested_on": "Human betaherpesvirus 5", "assay": "Antiviral activity against HCMV Toledo infected in human thymus/liver tissue xenografted in SCID mouse assessed as mean log10 genome equivalents/animal at 6.25 mg/kg, po qd for 28 days by RT-PCR analysis (reference value: 3.73 +/- 0.784)", "assay_type": "functional, strain Toledo"}, "Murid betaherpesvirus 1 [16]": {"tested_on": "Murid betaherpesvirus 1", "assay": "Antiviral activity against MCMV infected in BALB/c mouse assessed as decrease in virus-induced mean day of death at 5.6 mg/kg, po qd for 5 days administered 24 hrs after viral infection (reference value: 4.9 +/- 0.7 days)", "assay_type": "functional"}, "Murid betaherpesvirus 1 [17]": {"tested_on": "Murid betaherpesvirus 1", "assay": "Antiviral activity against MCMV infected in BALB/c mouse assessed as decrease in virus-induced mortality at 50 mg/kg, po qd for 5 days administered 48 hrs after viral infection (reference value: 100%)", "assay_type": "functional", "parameters": "scale not given: the % may be the effect or the level left", "summary_of_the_method": "as §1"}, "Vaccinia virus": {"tested_on": "Vaccinia virus", "assay": "Antiviral activity against Vaccinia virus infected in HFF assessed as reduction in virus induced cytopathic effect at 100 uM", "assay_type": "functional, organism-based", "conditions": "Orthopoxvirus vaccinia"}, "Human alphaherpesvirus 1": {"tested_on": "Human alphaherpesvirus 1", "assay": "Antiviral activity against HSV1 infected in HFF assessed as reduction in virus induced cytopathic effect", "assay_type": "functional, organism-based"}, "Human gammaherpesvirus 4": {"tested_on": "Human gammaherpesvirus 4", "assay": "Antiviral activity against Epstein-Barr virus infected in Akata cells by DNA hybridization assay", "assay_type": "functional, organism-based", "conditions": "human gammaherpesvirus 4, Akata"}, "Murid betaherpesvirus 1 [18]": {"tested_on": "Murid betaherpesvirus 1", "assay": "Antiviral activity against MCMV infected in BALB/c mouse assessed as decrease in virus-induced mean day of death at 50 mg/kg, po qd for 5 days administered 48 hrs after viral infection (reference value: 5.1 +/- 0.9 days)", "assay_type": "functional"}, "Human betaherpesvirus 5 [19]": {"tested_on": "Human betaherpesvirus 5", "assay": "Antiviral activity against HCMV Toledo infected in human thymus/liver tissue xenografted in SCID mouse assessed as mean log10 genome equivalents/animal at 6.25 mg/kg, po qd for 28 days measured on day 35 by RT-PCR analysis (reference value: 3.28 +/- 1.422)", "assay_type": "functional, strain Toledo"}, "Murid betaherpesvirus 1 [20]": {"tested_on": "Murid betaherpesvirus 1", "assay": "Antiviral activity against MCMV infected in BALB/c mouse assessed as decrease in virus-induced mortality at 16.7 mg/kg, po qd for 5 days administered 48 hrs after viral infection (reference value: 100%)", "assay_type": "functional", "parameters": "scale not given: the % may be the effect or the level left", "summary_of_the_method": "as §1"}, "Mus musculus [21]": {"tested_on": "Mus musculus", "assay": "Toxicity in BALB/c mouse assessed as changes in behavior at 50 mg/kg, po qd for 5 days relative to control", "assay_type": "organism-based", "parameters": "dose 50 mg/kg, route oral", "conditions": "in vivo, 120 h", "summary_of_the_method": "as §2"}, "Mus musculus [22]": {"tested_on": "Mus musculus", "assay": "Toxicity in BALB/c mouse assessed as ruffled coat appearance at 5.6 mg/kg, po qd for 5 days relative to control", "assay_type": "organism-based", "parameters": "dose 5.6 mg/kg, route oral", "conditions": "in vivo, 120 h", "summary_of_the_method": "as §2"}, "Human betaherpesvirus 5 [23]": {"tested_on": "Human betaherpesvirus 5", "assay": "Antiviral activity against HCMV Toledo infected in human thymus/liver tissue xenografted in SCID mouse assessed as mean log10 genome equivalents/animal at 12.5 mg/kg, po qd for 28 days by RT-PCR analysis (reference value: 3.73 +/- 0.784)", "assay_type": "functional, strain Toledo"}, "Human betaherpesvirus 5 [24]": {"tested_on": "Human betaherpesvirus 5", "assay": "Antiviral activity against HCMV Toledo infected in human thymus/liver tissue xenografted in SCID mouse assessed as decrease in viral infection at 6.25 mg/kg, po qd for 28 days by RT-PCR analysis (reference value: 92%)", "assay_type": "functional, strain Toledo", "parameters": "scale not given: the % may be the effect or the level left"}, "Murid betaherpesvirus 1 [25]": {"tested_on": "Murid betaherpesvirus 1", "assay": "Antiviral activity against MCMV infected in BALB/c mouse assessed as decrease in virus-induced mortality at 5.6 mg/kg, po qd for 5 days administered 48 hrs after viral infection (reference value: 100%)", "assay_type": "functional", "parameters": "scale not given: the % may be the effect or the level left", "summary_of_the_method": "as §1"}, "Mus musculus [26]": {"tested_on": "Mus musculus", "assay": "Toxicity in BALB/c mouse assessed as changes in behavior at 5.6 mg/kg, po qd for 5 days relative to control", "assay_type": "organism-based", "parameters": "dose 5.6 mg/kg, route oral", "conditions": "in vivo, 120 h", "summary_of_the_method": "as §2"}, "Mus musculus [27]": {"tested_on": "Mus musculus", "assay": "Toxicity in BALB/c mouse assessed as ruffled coat appearance at 16.7 mg/kg, po qd for 5 days relative to control", "assay_type": "organism-based", "parameters": "dose 16.7 mg/kg, route oral", "conditions": "in vivo, 120 h", "summary_of_the_method": "as §2"}}, "note": "The source made the active and inactive calls. The calls are words filed in the database; no cut-off is given here."}
{"smiles": "Nc1ncc2ncn(/C=C3/CC3(CO)CO)c2n1", "values": [{"measurement": "Activity", "setting": "Murid betaherpesvirus 1 [1]", "result": 7, "unit": "%"}, {"measurement": "Activity", "setting": "Human betaherpesvirus 5 [2]", "result": 92, "unit": "%"}, {"measurement": "Activity", "setting": "Mus musculus [3]", "result": "Non-toxic"}, {"measurement": "Activity", "setting": "Human betaherpesvirus 5 [4]", "result": 3.14}, {"measurement": "Activity", "setting": "Human betaherpesvirus 5 [5]", "result": 3.03}, {"measurement": "Activity", "setting": "Human betaherpesvirus 5 [6]", "result": 50, "unit": "%"}, {"measurement": "Activity", "setting": "Murid betaherpesvirus 1 [7]", "result": 47, "unit": "%"}, {"measurement": "Drug metabolism", "setting": "[8]", "result": "Active"}, {"measurement": "CC50", "setting": "[9]", "result": 71, "unit": "µM"}, {"measurement": "Activity", "setting": "Human betaherpesvirus 5 [10]", "result": 83, "unit": "%"}, {"measurement": "EC50", "setting": "Human betaherpesvirus 5 [11]", "result": "> 300", "unit": "µM"}, {"measurement": "EC50", "setting": "Human betaherpesvirus 5 [12]", "result": "> 100", "unit": "µM"}, {"measurement": "CC50", "setting": "[13]", "result": "> 100", "unit": "µM"}, {"measurement": "Activity", "setting": "Mus musculus [14]", "result": "Non-toxic"}, {"measurement": "Activity", "setting": "Human betaherpesvirus 5 [15]", "result": 2.81}, {"measurement": "Activity", "setting": "Murid betaherpesvirus 1 [16]", "result": 6, "unit": "days"}, {"measurement": "Activity", "setting": "Murid betaherpesvirus 1 [17]", "result": 67, "unit": "%"}, {"measurement": "Activity", "setting": "Vaccinia virus", "result": "inactive"}, {"measurement": "EC50", "setting": "Human alphaherpesvirus 1", "result": "> 300", "unit": "µM"}, {"measurement": "EC50", "setting": "Human gammaherpesvirus 4", "result": 27, "unit": "µM"}, {"measurement": "Activity", "setting": "Murid betaherpesvirus 1 [18]", "result": 11.9, "unit": "days"}, {"measurement": "Activity", "setting": "Human betaherpesvirus 5 [19]", "result": 3.32}, {"measurement": "Activity", "setting": "Murid betaherpesvirus 1 [20]", "result": 7, "unit": "%"}, {"measurement": "Activity", "setting": "Mus musculus [21]", "result": "Non-toxic"}, {"measurement": "Activity", "setting": "Mus musculus [22]", "result": "Non-toxic"}, {"measurement": "Activity", "setting": "Human betaherpesvirus 5 [23]", "result": 2.76}, {"measurement": "Activity", "setting": "Human betaherpesvirus 5 [24]", "result": 58, "unit": "%"}, {"measurement": "Activity", "setting": "Murid betaherpesvirus 1 [25]", "result": 0, "unit": "%"}, {"measurement": "Activity", "setting": "Mus musculus [26]", "result": "Non-toxic"}, {"measurement": "Activity", "setting": "Mus musculus [27]", "result": "Non-toxic"}]}
